# According to PubChem BioAssay:
# The other results are listed elsewhere or left out. Unmarked numbers belong to inactive results. Active and inactive are the calls of the source.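 How the source made its calls, unless noted: active means mean of duplicate thallium-flux fluorescence ratios in parental host cells more than 5 SD below the buffer control mean (cut at about 0.38 in these data); inactive means the rest.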
# Key:
# [1] = biological target: Potassium voltage-gated channel subfamily KQT member 1 (Homo sapiens) (UniProt P51787); assay: blockers of human KCNQ1 channel – cell-based, Tl flux, duplicate, confirmation (AID 588353;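 active means primary screen active, with duplicate mean exceeding buffer control mean plus 3 SD of buffer wells, cut at about 28% in these data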;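 further: 0% = buffer control ratio and 100% = XE991 inhibitor control ratio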); details: KCNQ1 cell line, FluxOR thallium flux fluorescence, at 10 µM, stronger effect = higher value
# Outline: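 Test system: CHO cells stably expressing KCNQ1 potassium channel / Evaluation: percent inhibition of fluorescence change ratio, scaled buffer to XE991 / Technique: FluxOR thallium flux fluorescence, 10 s baseline plus 110 s / Schedule: 90 min dye load, 20 min dark compound exposure, room temperature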
# [2] = nonspecific activity in CHO-K1 cells without KCNQ1 – parental CHO cells, Tl flux, counter-screen for KCNQ1 inhibitor project (AID 588366); details: parental CHO-K1, FluxOR thallium flux fluorescence ratio; at 10 µM; stronger effect = lower value; zero means no signal rise above baseline;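 further: ratio is peak minus minimum fluorescence divided by baseline fluorescence; actives read low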
# Outline: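 Assay system – untransfected parental CHO-K1 cells · Technique – kinetic Tl+ flux fluorescence with FluxOR dye · Timing – FluxOR dye loading 90 min, compound exposure 20 min, room temperature · Replication – duplicate measurements per compound · Also added – K+/Tl+ depolarizing stimulus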
# [3] = biological target: Potassium voltage-gated channel subfamily KQT member 2 (Rattus norvegicus) (UniProt O88943); assay: block of rat KCNQ2 potassium channel – cell-based, selectivity assay for KCNQ1 inhibitor project (AID 651746;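 active means mean percent inhibition of the KCNQ2 thallium signal more than 5 SD above the buffer-only control wells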;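 on inhibition: 0% = buffer control wells and 100% = XE-991 inhibitor control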); details: KCNQ2 cells, FluxOR thallium flux fluorescence, at 10 µM; stronger effect = higher value
# [4] = biological target: Potassium voltage-gated channel subfamily E member 1 (Homo sapiens) + Potassium voltage-gated channel subfamily KQT member 1 (Homo sapiens) (UniProt P15382+P51787); assay: block of human IKs channel complex – CHO-K1 cells, thallium flux, FluxOR, selectivity assay for KCNQ1 inhibitor project (AID 652147;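 active means mean percent inhibition of duplicate wells above the buffer-only control mean plus 3 SD of those controls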;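 on inhibition: 0% = buffer only wells and 100% = XE-991 inhibitor control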); details: KCNQ1/KCNE1 cells, FluxOR thallium flux fluorescence, at 10 µM; stronger effect = higher value
# Outline: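 System: cells expressing KCNQ1/KCNE1 channels; timing: 20 min compound pre-incubation at room temperature; technique: FluxOR thallium influx fluorescence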
# [5] = biological target: Potassium voltage-gated channel subfamily KQT member 1 (Homo sapiens) (UniProt P51787); assay: block of human KCNQ1 potassium current – cell-based, automated electrophysiology, orthogonal assay, confirmation (AID 624120;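 active means KCNQ1 current drop exceeding 3 SD of negative control wells, seen in both duplicate runs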); details: KCNQ1-CHO cells, automated patch clamp current; at 10 µM
# Outline: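 benchmarks = negative controls | test system = CHO cells expressing human KCNQ1 potassium channel | medium = external buffer at pH 7.4 | probe or stimulus = voltage stimulus of 2,000 ms steps to +40 mV, -80 mV holding | repeats = duplicates | signal = amphotericin-perforated automated patch clamp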
# Potassium voltage-gated channel subfamily KQT member 2 (Rattus norvegicus), sequence (O88943 whole entry, looked up): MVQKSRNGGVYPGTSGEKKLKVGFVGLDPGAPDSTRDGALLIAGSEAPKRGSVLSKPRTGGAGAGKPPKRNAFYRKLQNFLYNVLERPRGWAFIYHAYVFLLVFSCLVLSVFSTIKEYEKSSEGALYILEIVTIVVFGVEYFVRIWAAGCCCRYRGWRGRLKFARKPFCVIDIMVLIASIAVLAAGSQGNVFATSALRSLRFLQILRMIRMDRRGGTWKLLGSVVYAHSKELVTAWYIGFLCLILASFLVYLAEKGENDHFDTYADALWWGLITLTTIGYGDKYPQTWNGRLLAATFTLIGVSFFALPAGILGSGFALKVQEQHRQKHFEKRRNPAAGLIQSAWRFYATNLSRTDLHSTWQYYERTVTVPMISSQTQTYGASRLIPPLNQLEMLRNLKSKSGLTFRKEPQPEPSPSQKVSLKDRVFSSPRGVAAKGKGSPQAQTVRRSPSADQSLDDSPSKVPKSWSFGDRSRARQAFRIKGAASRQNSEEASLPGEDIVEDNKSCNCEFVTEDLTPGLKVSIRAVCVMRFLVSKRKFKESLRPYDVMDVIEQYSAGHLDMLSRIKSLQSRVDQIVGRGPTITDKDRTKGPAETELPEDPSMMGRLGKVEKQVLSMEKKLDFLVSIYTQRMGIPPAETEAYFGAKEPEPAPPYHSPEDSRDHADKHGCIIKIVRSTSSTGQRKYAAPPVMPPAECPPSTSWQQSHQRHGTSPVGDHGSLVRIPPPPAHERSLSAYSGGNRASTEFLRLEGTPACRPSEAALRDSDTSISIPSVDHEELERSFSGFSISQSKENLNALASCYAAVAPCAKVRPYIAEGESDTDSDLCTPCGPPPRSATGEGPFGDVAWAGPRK
# Potassium voltage-gated channel subfamily KQT member 1 (Homo sapiens), sequence (P51787 whole entry, looked up): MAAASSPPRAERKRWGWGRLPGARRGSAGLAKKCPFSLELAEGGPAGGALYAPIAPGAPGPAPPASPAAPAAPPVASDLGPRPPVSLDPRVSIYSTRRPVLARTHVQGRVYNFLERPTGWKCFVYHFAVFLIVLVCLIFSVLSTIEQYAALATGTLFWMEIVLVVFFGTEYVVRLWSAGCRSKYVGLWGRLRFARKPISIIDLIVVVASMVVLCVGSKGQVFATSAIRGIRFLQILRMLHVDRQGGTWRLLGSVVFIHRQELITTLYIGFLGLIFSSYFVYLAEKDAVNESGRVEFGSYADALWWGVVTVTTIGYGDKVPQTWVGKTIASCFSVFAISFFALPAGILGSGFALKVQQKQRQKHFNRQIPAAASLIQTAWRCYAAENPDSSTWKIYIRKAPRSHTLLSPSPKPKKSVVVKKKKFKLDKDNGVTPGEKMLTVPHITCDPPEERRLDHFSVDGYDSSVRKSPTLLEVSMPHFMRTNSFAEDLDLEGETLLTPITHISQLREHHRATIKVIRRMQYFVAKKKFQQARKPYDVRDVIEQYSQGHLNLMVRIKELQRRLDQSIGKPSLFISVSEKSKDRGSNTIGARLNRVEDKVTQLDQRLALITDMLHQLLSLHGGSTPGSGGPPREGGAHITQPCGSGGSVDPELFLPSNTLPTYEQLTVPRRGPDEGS
# Potassium voltage-gated channel subfamily E member 1 (Homo sapiens) + Potassium voltage-gated channel subfamily KQT member 1 (Homo sapiens), sequence (P51787 whole entry, looked up): as the sequence (P51787 whole entry, looked up) above
Compound,inhibition [1],fluorescence ratio (Tl flux) [2],inhibition [3],outcome [3],inhibition [4],outcome [5],outcome [4]
CC(C)(CCl)C(=O)Nc1ccc(Sc2ccc(F)cc2)cc1,166% (active),0.393,111% (active),–,–,–,–
CCCN1Cc2cccc(C(=O)NCc3ccccc3)c2C1=O,83% (active),0.478,–,inactive,80% (active),–,–
C=CCSc1nsc(NC(=O)Nc2cccc(C(C)=O)c2)n1,100% (active),0.489,74% (active),–,60% (active),inactive,–
Cc1c(C(=O)OC(C)C)sc(NC(=O)c2cccnc2)c1C#N,74% (active),0.489,78% (active),–,48.5% (active),–,–
Cc1cccc(-c2nc3ccc(C(=O)NCCN4CCN(C)CC4)cc3nc2-c2cccc(C)c2)c1,63% (active),0.34 (active),107% (active),–,118% (active),–,–
CN(c1cccc(NC(=O)Nc2ccc(Cl)cc2)c1)S(C)(=O)=O,59.5% (active),0.545,–,inactive,42.5% (active),–,–
COc1ccc(Nc2ncnc3sc(-c4ccccc4)cc23)c(OC)c1,82.5% (active),0.403,112% (active),–,146% (active),–,–
CCOC(=O)c1ccc(NC(=O)Cn2cnc3cc(C)c(C)cc32)cc1,60% (active),0.481,–,inactive,55% (active),–,–
CCn1c(C)c(C)c2cc(C(=O)N3CCN(c4cccc(C)c4C)CC3)ccc21,106% (active),0.475,66.3% (active),–,180% (active),inactive,–
COc1cc(NC(=O)c2ccccc2NS(=O)(=O)c2ccc(Cl)s2)cc(OC)c1,102% (active),0.419,–,inactive,–,–,inactive
COC(=O)c1cc(NC(=O)c2cc(C(C)(C)C)nn2Cc2cccc(C)c2)ccc1N1CCOCC1,77% (active),0.333 (active),80.3% (active),–,154% (active),–,–
Cn1nc(-c2ccc(Cl)cc2)c2cc(C(=O)NCc3ccco3)sc21,70.5% (active),0.454,103% (active),–,–,–,inactive
O=C(CCN1c2ccccc2Sc2ccccc21)Nc1ccccc1,164% (active),0.384,118% (active),–,186% (active),inactive,–
Cc1cc(Br)ccc1NC(=O)c1cnc(N2CCN(c3ccccn3)CC2)c2ccccc12,89% (active),0.444,94.7% (active),–,124% (active),inactive,–
CS(=O)(=O)N(CC(=O)Nc1ccc(Cl)c(Cl)c1)C1CCCCC1,56.5% (active),0.476,63.3% (active),–,–,–,inactive
Cc1nc(N2CCN(c3ccccn3)CC2)c2c(C)c(C(=O)Nc3ccc(F)c(Cl)c3)sc2n1,160% (active),0.345 (active),124% (active),–,–,–,–

Compound,inhibition [1],fluorescence ratio (Tl flux) [2],inhibition [3],outcome [3],inhibition [4],outcome [5],outcome [4]
CCOC(=O)c1c(NC(=O)C(C)Sc2c[nH]c3ccccc23)sc2c1CCC2 (configuration not stated),124% (active),0.415,105% (active),–,155% (active),–,–
S=C(NCC1CCCO1)N1CCN(c2ccc(Cl)c(Cl)c2)CC1 (configuration not stated),101% (active),0.501,76% (active),–,–,active,inactive
Cc1nc(N2CCN(c3ccccn3)CC2)c2c(C)c(C(=O)Nc3ccc(F)cc3)sc2n1,146% (active),0.324 (active),141% (active),–,–,–,–
Cc1ccc(N2CCN(S(=O)(=O)c3ccc(F)cc3)CC2)c(C)c1,79% (active),0.406,94% (active),–,69.5% (active),–,–
Cc1cccc(-n2cc(CN3CCN(C(=O)c4ncn[nH]4)CC3)c(-c3cccc(F)c3)n2)c1,45.5% (active),0.435,–,inactive,–,–,inactive
COc1ccc(Cl)cc1NC(=O)C(C)N1CCc2ccccc21 (configuration not stated),114% (active),0.428,91% (active),–,132% (active),inactive,–
C=CCOC(=O)C1=C(C)NC(SCC(=O)OCC)=C(C#N)C1c1ccc(C)cc1 (configuration not stated),124% (active),0.425,115% (active),–,160% (active),active,–
O=C(CNCCC1=CCCCC1)Nc1ccccc1N1CCCCCC1,144% (active),0.402,114% (active),–,175% (active),inactive,–
S=C(NCCCc1ccccc1)Nc1ccc(Br)cc1,150% (active),0.591,–,inactive,76.5% (active),inactive,–
Cc1cccc(CSc2ccc(-c3cccs3)nn2)c1,78% (active),0.42,114% (active),–,112% (active),–,–
O=C(NCCc1ccccc1)c1ccc2c(c1)N(Cc1ccccc1)CCS2,71.5% (active),0.426,101% (active),–,72% (active),–,–
O=C(NCC(F)(F)F)Nc1nnc(C(F)(F)F)s1,26% (active),0.557,–,inactive,–,–,inactive
CCc1cc(C(c2ccccc2OC)N2CCOCC2)c(NC(=O)c2ccccc2)s1 (configuration not stated),102% (active),0.335 (active),–,–,132% (active),–,–
Cc1ccccc1OCC(=O)Nc1ccc(N2CCN(C(=O)C(C)C)CC2)c(Cl)c1,57.5% (active),0.503,–,–,51% (active),–,–
O=C(Nc1ccc2ccccc2c1)Nc1ccc2snnc2c1,41.5% (active),0.539,–,inactive,–,–,inactive
O=C(NC(=S)Nc1ccccc1C(=O)O)c1ccc(-c2ccc(Br)cc2)o1,56% (active),0.46,–,inactive,78% (active),–,–
